HSF1 activator: increases HSF-1 driven luciferase reporter signal; NIH3T3-HGL HSF-1 luciferase reporter, MG132, 8 h; 100% = twice DMSO control signal; activation, % at 9 µM; 300,000 compounds, 1.7% hits; AID 504408;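 active = mean replicate activation of at least 50% with a set share of replicates each reaching 50%; inconclusive = only one of those two conditions met; inactive = mean below 50% and too few replicates reaching it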
HSF1 inhib: HSF1 inhibition | NIH3T3-HGL HSE-luciferase, MG132-induced, luminescence 8 h; hits give low values | activity change, negative = inhibition, % at 7.5 µM (by protocol) | 300,000 compounds, 0.77% hits | AID 2098;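 active = more than half of replicate wells show activity change below -50%, luminescence cut by over half; inconclusive = some wells, but at most half, below -50%; inactive = no replicate well below -50%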;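 also: luciferase reports HSF-1 transcriptional activity via heat shock element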
T cruzi inh: T. cruzi replication inhibition; T. cruzi beta-gal in NIH3T3, luminescence, 90 h; inhibition, % (no concentration beside the values); 300,000 compounds, 1.4% hits; AID 1885;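 active = mean inhibition across valid replicates above about 55%, limit read from the data; inconclusive = mean below that limit but half or more replicates reach it; inactive = mean below it, under half of replicates reach it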;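 also: signal also drops with host cell toxicity which is not excluded here; higher percent means less beta-gal luminescence so fewer parasites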
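assay system = mouse NIH/3T3 fibroblasts infected with β-gal-expressing T. cruzi Tulahuen C4 | input = 5,000 NIH/3T3 host cells per well | buffer or medium = DMEM plus 2% FBS | timing = 3 h host attachment, then at least 90 h co-culture | measured by = GalScreen luminescence, 60 min | evaluation = luminescence reflecting intracellular parasite burden, expressed as percent inhibition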
Hsp70 activator: Hsp70 transcriptional activation, primary screen | activation, % at 10 µM | AID 1203 | HeLa Hsp70 promoter luciferase reporter, luminescence; scaled: vehicle 0, proteasome-inhibitor control 100% | 200,000 compounds, 0.04% hits;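 active = activation above the mean across all tested compounds plus 3 SD, cutoff set per campaign, cut at about 5.5% in these data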
Lmaj promast: reduces viability of Leishmania major promastigotes; resazurin fluorescence viability; inhibition, % at 10 µM; 200,000 compounds, 9% hits; in the data active = inhibition above about 50%;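 also: promastigotes grown with compound for 44 hours at 28 °C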
Each line names hits and unclear results; the compound was inactive in the other large screens. The full list was thinned out, with hits kept by preference.

Cc1cc(C(=O)CN2C(=O)C(=O)N(Cc3ccccc3)C2=O)c(C)n1-c1ccc2c(c1)OCCO2	HSF1 inhib -70.4
COc1cc(NC(=O)N[C@@H](Cc2c[nH]c3ccccc23)C(=O)O)c(C(=O)O)cc1OC	none (no result: Hsp70 activator, Lmaj promast)
O=C(OC1CCCCC1)c1cc2ccccc2oc1=O	HSF1 activator 52 (no result: Hsp70 activator, Lmaj promast)
CCN(CC)S(=O)(=O)c1cccc(-c2n[nH]c(=S)n2Cc2ccccc2)c1	Lmaj promast 100
Cc1cc(-c2cc(-c3ccc(Cl)cc3)nc(N)c2C#N)co1	Lmaj promast 62 (no result: T cruzi inh)
COc1cccc(N=Nc2c(N)[nH]n3c(=O)cc(-c4ccccc4)nc23)c1	Lmaj promast 92.5 (no result: T cruzi inh)
CC(C)N1CCc2c(sc(NC(=O)c3ccc(S(=O)(=O)N4CCc5ccccc54)cc3)c2C(N)=O)C1	Lmaj promast 100.2
Cn1c(SCc2ccccc2F)nc2cccnc21	HSF1 activator 63
Cc1ccc(S(=O)(=O)N2c3ccccc3CC2C)cc1 (stereo not given)	none
Cc1ccc(S(=O)(=O)N2CCN(C3CCN(Cc4ccccc4)CC3)CC2)cc1	Lmaj promast 97.8 (no result: HSF1 activator, HSF1 inhib, T cruzi inh)
Cc1ccccc1NC(=O)Cc1nc(COC(=O)CCNS(=O)(=O)c2ccccc2)cs1	none (no result: Hsp70 activator, Lmaj promast)
Cc1ccc(Nc2cc(-n3cccn3)ncn2)c(C)c1	HSF1 activator 52
CC1=NN(c2ccc(C(=O)OC(C)C)cc2)C(=O)/C1=C\C=C\c1ccco1	Lmaj promast 76
C(=N\Nc1nc2ccccc2[nH]1)/c1ccccc1	HSF1 activator 199
CCC(C)c1ccc(OCCn2ccnc2)cc1 (stereo not given)	Lmaj promast 60
CN(C)c1ccc(/C=C/c2cc[n+]([O-])cc2)cc1	none
COc1ccc(N2CC(C(=O)NCCc3ccc(Cl)cc3)CC2=O)cc1 (stereo not given)	none (no result: Hsp70 activator, Lmaj promast)
Cc1[nH]c(C)c2c(=O)n(Cc3ccc(Cl)cc3)ncc12	none (no result: Hsp70 activator, Lmaj promast)
CC(NC(=O)c1cc(-c2ccccn2)nc2ccc(Cl)cc12)C1CCCO1 (stereo not given)	none (no result: Hsp70 activator, Lmaj promast)
Cc1cc(=O)oc2cc(NC(=O)c3ccccc3C(=O)O)ccc12	none (no result: Hsp70 activator, Lmaj promast)
O=C(Nc1nc(-c2cc3ccccc3o2)cs1)c1ccc(S(=O)(=O)N2CCCC2)cc1	T cruzi inh 66
CCCCCCCCCCOC(=O)Cn1c(COc2cccc(C)c2)[n+](C)c2ccccc21	T cruzi inh 58 (no result: Hsp70 activator, Lmaj promast)
CC(=O)NC1(C(F)(F)F)C(=O)Nc2c1c(=O)[nH]c(=O)n2CC(C)C (stereo not given)	none
Cn1c(Cn2nnc3ccccc32)nnc1SCC(=O)Nc1nccs1	none
COc1ccc(/C=C(/C(=O)NCc2ccccc2)c2ccccc2)cc1	Lmaj promast 92
Cc1ccc(NC(=O)CCN2CCCCC2)cc1	HSF1 inhib -63.4 (no result: Hsp70 activator, Lmaj promast)
O=C(CN1CCN(S(=O)(=O)c2ccc(Br)cc2)CC1)N/N=C/c1ccco1	none
O=C(N/N=C/c1ccccc1OCc1ccccc1)c1cccs1	none
COc1cccc(Nc2nc(N)c([N+](=O)[O-])c(N3CCOCC3)n2)c1	none (no result: Hsp70 activator, Lmaj promast)
CCC(c1nnnn1C(C)(C)C)N(Cc1cccs1)Cc1cc2cc(C)c(C)cc2n2nnnc12 (stereo not given)	T cruzi inh 56, Lmaj promast 78
COc1cc(OC)cc(C(=O)N2CCN(S(C)(=O)=O)CC2)c1	HSF1 inhib -82.3
O=C(Nc1ccc(Cl)cc1)OCc1cn(-c2ccc(Cl)cc2)nn1	none
Cc1ccccc1-c1nnc(SCc2ccccc2F)o1	HSF1 activator 74
c1cncc(CNc2cccc(-c3nc4ccccc4[nH]3)c2)c1	Lmaj promast 67.4
COc1cc(S(=O)(=O)NCc2ccncc2)ccc1Br	none (no result: Hsp70 activator, Lmaj promast)
Cc1ccc(C)c(NC(=O)CN(C)C(=O)/C=C/c2ccco2)c1	none
Cn1c(C(=O)NN)cc2cc(OCc3ccccc3)ccc21	HSF1 inhib -84 (no result: Hsp70 activator, Lmaj promast)
Clc1cccc(Cl)c1/C=N\Nc1nccs1	HSF1 activator 142
Cc1ccc(CC2SC(=Nc3ccccc3)N(c3ccccc3)C2=O)cc1 (stereo not given)	HSF1 activator 59, Lmaj promast 53
CCOC(=O)C1=NOC2C3CC(C12)C1C(=O)N(CCc2ccc(OC)c(OC)c2)C(=O)C31 (stereo not given)	HSF1 inhib -70.8 (no result: Hsp70 activator, Lmaj promast)
Cc1ccc(-n2cc(CN3CCC(CO)(Cc4ccccc4)CC3)cn2)cc1	Lmaj promast 80
CC(=O)NC(NC(=S)Nc1ccc(N=Nc2ccccc2)cc1)C(Cl)(Cl)Cl (stereo not given)	Lmaj promast 63.7
Cc1c(Cl)cccc1NC(=O)c1cccc(OC(F)F)c1	HSF1 inhib -72, Lmaj promast 99
COc1cc(/C=C(\C#N)C(N)=O)ccc1OS(=O)(=O)c1ccc(C)cc1	none (no result: HSF1 activator, HSF1 inhib)
COCCn1nnnc1C(c1ccccn1)N1CCN(c2cc(Cl)ccc2C)CC1 (stereo not given)	none
Nc1cc(S(=O)(=O)Nc2cc(Cl)ccc2Cl)ccc1N1CCCC1	none (no result: Hsp70 activator, Lmaj promast)
Cc1cccc(N=Nc2ccc(O)c3ncccc23)c1	HSF1 activator 241, Lmaj promast 100
CC(C)(C)C(=O)OCc1nc(-c2ccc(C(F)(F)F)cc2)cs1	none (no result: Hsp70 activator, Lmaj promast)
CNCC(C)COc1ccccc1OCc1ccccc1 (stereo not given)	Lmaj promast 99
CC(C)C(C)NC(=O)COC(=O)/C=C/c1ccc(S(=O)(=O)N2CCc3ccccc32)cc1 (stereo not given)	none
O=C(c1cccs1)N1CCCC(c2nc3c(nnn3Cc3c(Cl)cccc3Cl)c(=O)[nH]2)C1 (stereo not given)	none (no result: Hsp70 activator, Lmaj promast)
Cc1ccc2nc(-c3cccc(S(=O)(=O)N(C)C)c3)cn2c1	none
COC(=O)CCC(=O)N1CCCC(N2CCN(c3cccc(C(F)(F)F)c3)CC2)C1 (stereo not given)	none (no result: Hsp70 activator, Lmaj promast)
Cc1cc(S(=O)(=O)N2CCC3(CC2)OCCN3S(=O)(=O)c2cccs2)ccc1F	none (no result: Hsp70 activator, Lmaj promast)
O=C(O)C1CCN(c2ccc(S(=O)(=O)N3CCC(C(=O)O)CC3)cc2[N+](=O)[O-])CC1	none (no result: Hsp70 activator, Lmaj promast)
Cc1cc(Oc2nc3ccccn3c(=O)c2/C=C(\C#N)C(=O)NC2CCS(=O)(=O)C2)ccc1Cl (stereo not given)	HSF1 activator 60 (no result: Hsp70 activator, Lmaj promast)
COc1ccc(N2CCN(C(c3ccccc3)c3nnnn3Cc3ccc(F)cc3)CC2)cc1 (stereo not given)	Lmaj promast 66.1
COc1ccc2nc3sc(C(=O)NCc4cccs4)c(N)c3cc2c1	HSF1 activator 55
COc1ccccc1NS(=O)(=O)c1cccc(C(=O)N2CCCCCCC2)c1	none (no result: Hsp70 activator, Lmaj promast)
COc1cc(/C=C(\C#N)C(=O)NC2CCCCC2C)ccc1OS(=O)(=O)c1ccc(C)cc1 (stereo not given)	HSF1 activator 64, Lmaj promast 100
Cc1cc([N+](=O)[O-])nn1CCCC(=O)NC(C)c1ccccc1 (stereo not given)	Lmaj promast 51
CC(=O)N1c2ccc(S(=O)(=O)N(C)C3CCCCC3)cc2CC1C (stereo not given)	none (no result: Hsp70 activator, Lmaj promast)
CCCCOc1ccc(OC(=O)c2cccnc2)cc1	none
COc1cccc(C(C(=O)NC2CCCCC2)N(C(=O)c2csnn2)C2CC2)c1 (stereo not given)	none (no result: Hsp70 activator, Lmaj promast)
Cc1cc(NC(=O)CN2C(=O)NC3(CCCCCC3)C2=O)no1	none (no result: Hsp70 activator, Lmaj promast)
O=C1CCC(=O)N1c1ccc(-c2nc3ccccc3s2)cc1	HSF1 inhib -72
Cc1c(Cl)cccc1NC(=S)NCc1ccccc1	Lmaj promast 72
N#Cc1ccc(/C=C/C(=O)c2cccnc2)cc1	Lmaj promast 101
CCOc1ccccc1NC(=O)/C(C#N)=C/c1c(C)nn(-c2ccc(F)cc2)c1Cl	Lmaj promast 72.8
O=C(Nc1ccc(-c2ccc3nncn3n2)cc1)c1ccc(Br)o1	none
NC1=NC(=O)/C(=C\C=C\c2ccccc2)S1	none
CC1(C(=O)O)CCC(C(=O)NNC(=O)c2ccccc2O)C1(C)C (stereo not given)	none (no result: Hsp70 activator, Lmaj promast)
Cc1cc(C2CC(=O)Nc3ccccc3S2)c(C)s1 (stereo not given)	none (no result: Hsp70 activator, Lmaj promast)
